Bioassay records (PubChem BioAssay)
NOD2 RIPK2 PPI – NOD2-RIPK2 binding disruptors in cells, primary screen, fluorescence, CHO cells, BLA complementation; CCF4 ratio; AID 624267, 2012; hit rate 0.38% among 360,000; Receptor-interacting serine/threonine-protein kinase 2 (Homo sapiens), O43353; inhibition, % at 4.98 µM; in the data active = inhibition above about 21%;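 also: 0% = vehicle only and 100% = reference blocker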
SR-BI HDL uptake – inhibitors of SR-BI mediated HDL lipid uptake, primary screen, ldlA[mSR-BI] cells, fluorescence, single point; Scavenger receptor class B member 1 (Mus musculus), Q61009; ldlA[mSR-BI] CHO cells, DiI-HDL uptake fluorescence, 3 h; inhibition, % at 12.5 µM; hit rate 0.96% among 320,000; AID 488896, 2010;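 active = mean replicate inhibition of at least 70% and a set share of replicates each scoring 70 or more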;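 also: 0% = median of neutral control wells and 100% = median of positive control wells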
Hep lipid drop – inhibitors of hepatocyte lipid droplet formation, primary screen, imaging, high-throughput imaging, BODIPY stain; AML12 mouse hepatocytes, oleate lipid droplets; AID 1656, 2009; inhibition, % at 6.5 µM; hit rate 0.4% among 240,000;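 active = lipid droplet intensity inhibited by at least 50%, with more than 500 cells counted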
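Assay system: AML12 mouse liver cells | Compound: 6.5 µM single-point dosing | Schedule: Overnight exposure | Technique: Fluorescence imaging, 20x objective, two fields per well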
TLR4 MyD88 comp – inhibitors of TLR4-MyD88 association in cells, primary screen, cell-based, HeLa CL3-4, BLA complementation, FRET ratio; HeLa CL3-4 TLR4/MyD88 BLA complementation; inhibition, % at 8.4 µM; hit rate 0.18% among 200,000; AID 861, 2007; in the data active = inhibition above about 25%;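 also: 0% = vehicle and 100% = reference inhibitor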
Target sequence (O00206 whole entry, looked up): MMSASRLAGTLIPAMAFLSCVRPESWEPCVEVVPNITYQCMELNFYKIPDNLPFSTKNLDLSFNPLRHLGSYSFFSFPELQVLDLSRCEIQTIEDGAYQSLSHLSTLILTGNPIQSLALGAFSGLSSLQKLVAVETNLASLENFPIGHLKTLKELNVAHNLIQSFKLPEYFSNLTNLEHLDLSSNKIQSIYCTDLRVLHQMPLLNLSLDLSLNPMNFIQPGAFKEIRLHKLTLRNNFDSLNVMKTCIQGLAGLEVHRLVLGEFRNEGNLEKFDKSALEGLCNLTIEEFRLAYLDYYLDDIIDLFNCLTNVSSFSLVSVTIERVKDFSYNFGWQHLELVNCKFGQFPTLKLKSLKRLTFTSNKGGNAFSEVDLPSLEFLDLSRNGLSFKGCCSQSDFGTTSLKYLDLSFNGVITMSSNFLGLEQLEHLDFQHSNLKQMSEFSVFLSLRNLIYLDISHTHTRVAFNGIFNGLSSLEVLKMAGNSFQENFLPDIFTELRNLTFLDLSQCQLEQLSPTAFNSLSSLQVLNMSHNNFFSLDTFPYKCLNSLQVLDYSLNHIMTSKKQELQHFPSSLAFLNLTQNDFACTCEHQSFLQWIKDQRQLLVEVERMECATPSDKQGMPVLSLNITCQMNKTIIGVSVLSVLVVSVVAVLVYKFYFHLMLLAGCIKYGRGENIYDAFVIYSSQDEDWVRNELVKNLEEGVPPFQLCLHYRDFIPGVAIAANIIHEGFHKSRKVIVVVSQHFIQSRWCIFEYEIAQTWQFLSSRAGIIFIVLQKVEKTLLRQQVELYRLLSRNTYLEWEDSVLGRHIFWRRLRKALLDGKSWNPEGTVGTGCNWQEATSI
Target sequence (Q99836 whole entry, looked up): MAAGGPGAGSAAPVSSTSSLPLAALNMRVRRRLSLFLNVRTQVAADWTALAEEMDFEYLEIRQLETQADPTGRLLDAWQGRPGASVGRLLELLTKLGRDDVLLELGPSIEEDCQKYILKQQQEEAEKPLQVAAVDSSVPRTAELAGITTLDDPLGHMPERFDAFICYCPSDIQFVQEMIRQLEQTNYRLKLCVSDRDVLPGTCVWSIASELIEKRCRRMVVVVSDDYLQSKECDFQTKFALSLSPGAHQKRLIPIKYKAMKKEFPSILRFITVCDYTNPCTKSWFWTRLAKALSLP
TLR9-MyD88 inh – inhibitors of TLR9-MyD88 association in cells, primary screen, cell-based, CHO, BLA complementation, fluorescence; inhibition, % at 4.98 µM; hit rate 0.21% among 340,000; CCF4 FRET ratio; AID 504734, 2011;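 active = inhibition above the mean over all tested compounds plus 3 SD, cut at about 21% in these data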;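 also: 0% = DMSO only wells and 100% = clavulanate BLA inhibitor control wells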
SR-BI uptake up – activators of SR-BI mediated DiI-HDL uptake, primary screen, ldlA[mSR-BI] CHO cells, DiI fluorescence; 3 h; 100 = double the neutral-control signal; activation, % at 12.5 µM; hit rate 0.096% among 320,000;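 active = mean replicate activation of at least 60% and every replicate at or above 60%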;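 also: 0% = median plate neutral-control signal and 100% = twice that signal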
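System: CHO ldlA[mSR-BI] cells / Medium: HEPES-buffered (25 mM, pH 7.4) F12 plus 0.5% BSA / Probe or stimulus: labelled HDL, 10 µg/mL / Doses: single compound concentration, delivered by pin transfer / Schedule: 3 h, 37 °C / Measured by: DiI fluorescence, bottom read / Measure: cell-associated DiI fluorescence as measure of HDL uptake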
TLR4 MyD88 cnf – TLR4-MyD88 association inhibitors, retest, confirmation, cell-based, HeLa CL3-4, BLA complementation, FRET ratio; CCF4 FRET ratio; shares compounds with TLR4 MyD88 comp; hit rate 50% among 350; inhibition, % at 8.4 µM; AID 941, 2007;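 active = mean inhibition across three repeat runs above about 25% carried over from the earlier screen, limit read from the data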;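 also: plate controls were DMSO only for no effect and clavulanic acid blocking BLA at full dose for full effect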
BLA inh HeLa – counter-screen for TLR4-MyD88 inhibitors: beta-lactamase reporter inhibitors | shares compounds with TLR4 MyD88 comp | HeLa BLA reporter, CCF4 FRET ratio | inhibition, % at 8.4 µM | hit rate 63% among 350 | AID 1237;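 active = mean inhibition over three repeats above about 26% taken from the earlier screen, limit read from the data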;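 also: HeLa cells stably expressing beta-lactamase reporter as counterscreen for TLR4-MyD88 inhibitors; 0% = DMSO and 100% = clavulanic acid full inhibition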
TLR9-MyD88 conf – TLR9-MyD88 association inhibitors, retest, confirmation, cell-based, CHO, BLA complementation, fluorescence, triplicate; hit rate 51% among 680; CCF4 FRET ratio; inhibition, % at 4.98 µM; AID 540250, 2011; shares compounds with TLR9-MyD88 inh;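 active = mean inhibition across three repeats above about 21% taken from the earlier screen, limit read from the data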;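 also: blue over green emission ratio reports constitutive TLR9 MyD88 association via BLA complementation; 0% = DMSO vehicle wells and 100% = clavulanate BLA inhibitor wells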
BLA counter-1 – beta-lactamase reporter inhibitors in CHO cells, artefact control for TLR9-MyD88 binding inhibitor project, cell-based, fluorescence | shares compounds with TLR9-MyD88 inh | CHO-BLA cells, CCF4 FRET ratio, BLA reporter | inhibition, % at 4.98 µM | hit rate 7% among 680 | AID 540251, 2011;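 active = mean inhibition above a 50% cutoff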;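 also: counterscreen of TLR9-MyD88 hits on CMV-driven BLA in CHO-K1 cells; 0% = DMSO alone and 100% = clavulanate blocking BLA; higher means less blue over green ratio so more BLA blockade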
TLR9 CHO tox – CHO cell viability loss – luminescence, single concentration, cytotoxicity control for TLR9-MyD88 binding inhibitor project | shares compounds with TLR9-MyD88 inh | TLR9-MyD88 CHO cells cytotoxicity | inhibition, % at 4.98 µM | hit rate 39% among 680 | AID 588336, 2011; in the data active = inhibition above about 11%
NOD2 RIPK2 conf – NOD2-RIPK2 binding disruptors, retest, confirmation, fluorescence, CHO cells, BLA complementation, triplicate; shares compounds with NOD2 RIPK2 PPI; inhibition, % at 4.98 µM; CCF4 FRET; hit rate 70% among 1,200; AID 624370, 2012;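 active = mean inhibition across replicates above a set limit taken from the earlier primary screen, cut at about 21% in these data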;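 also: 0% = DMSO-only wells and the high end = clavulanate BLA-blocked wells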
BLA counter-2 – NOD2-RIPK2 counterscreen BLA reporter activity; CHO BLA reporter, CCF4 FRET ratio; hit rate 57% among 1,200; shares compounds with NOD2 RIPK2 PPI; inhibition, % at 4.98 µM;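 active = mean inhibition above the low-control mean inhibition plus three low-control SD, cut at about 11% in these data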;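 also: 0% = DMSO only wells and 100% = clavulanate high control wells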
Numbers without * were called inactive; ? = inconclusive; / = no result shown. A selection: hits, their analogues and other compounds. The true share with any hit is near 1.6%.

SMILES	NOD2 RIPK2 PPI	SR-BI HDL uptake	Hep lipid drop	TLR4 MyD88 comp	TLR9-MyD88 inh	SR-BI uptake up	TLR4 MyD88 cnf	BLA inh HeLa	TLR9-MyD88 conf	BLA counter-1	TLR9 CHO tox	NOD2 RIPK2 conf	BLA counter-2
Cc1cc(Cl)n2c(nc3ccccc32)c1C#N	23.3*	1.2	?	45.3*	-3.9	-1.2	52.1*	55.9*	/	/	/	86.5*	62.7*
COc1ccc(N2CCN(C(=O)CCS(=O)(=O)c3ccc4c(c3)CCN4C(=O)C3CC3)CC2)cc1	-3.3	7.2	-25.0	/	6.6	-7.2	/	/	/	/	/	/	/
CCC(c1nnc(SCC(=O)Nc2cccnc2Cl)n1-c1ccccc1)N(C)C (stereo unspecified)	-10.4	-18.0	-5.8	3.2	0.6	18.0	/	/	/	/	/	/	/
Clc1ccccc1OCc1nnc(-c2ccccc2Br)o1	-3.8	3.0	/	-3.3	-1.5	-3.0	/	/	/	/	/	/	/
COc1ccc(NC(=O)COc2coc(CN3CCN(c4ccccc4)CC3)cc2=O)cc1	-4.0	11.5	/	/	-9.2	-11.5	/	/	/	/	/	/	/
COC(=O)c1cc(NC(=O)c2c(C)noc2C)ccc1N1CCOCC1	-3.3	-7.6	17.3	/	-3.3	7.6	/	/	/	/	/	/	/
O=c1oc2cc(O)ccc2cc1-c1nc2c(s1)CCc1ccccc1-2	44.5*	-2.8	-11.4	52.5*	46.9*	2.8	68.6*	99.0*	66.7*	78.7*	2.0	72.1*	84.8*
O=C(c1ccc(S(=O)(=O)N2CCCCC2)cc1)N1CCCc2ccccc21	1.5	39.2	-10.5	-8.1	1.6	-39.2	/	/	/	/	/	/	/
CCCCCCCCn1c2c(c(=N)c3ccccc31)CCC2	21.4*	5.6	-166.9	34.6*	/	-5.6	22.3	27.5*	/	/	/	16.3	-2.2
Fc1ccc(C2=CC(c3ccc(Br)o3)n3ncnc3N2)cc1 (stereo unspecified)	21.6*	-16.0	-30.1	27.6*	25.1*	16.0	7.3	26.2*	14.9	19.5	2.9	/	/
COc1ccc(NC(=O)CCCNC(=O)Cn2cnc3sc(C)c(C)c3c2=O)cc1Cl	-1.4	/	-6.1	/	1.8	/	/	/	/	/	/	/	/
O=C(CNc1cccc(C(F)(F)F)c1)Nc1cccc(S(=O)(=O)N2CCCC2)c1	-1.5	-0.4	/	/	-3.0	0.4	/	/	/	/	/	/	/
CNC(=O)COC(=O)c1ccccc1C(=O)c1ccc(Cl)c([N+](=O)[O-])c1	24.5*	22.0	0.4	31.6*	25.4*	-22.0	22.0	5.3	23.2*	18.5	7.6	52.9*	6.8
COc1ccccc1NC(=O)c1nc(S(=O)(=O)Cc2ccccc2)ncc1Cl	14.3	1.5	-6.6	/	11.7	-1.5	/	/	/	/	/	/	/
Cn1c(-c2c(N)n(-c3ccccc3)c3nc4ccccc4nc23)nc2ccccc21	55.0*	44.7	11.2	54.1*	46.6*	-44.7	48.5*	76.0*	42.2*	46.4	12.2*	71.0*	72.9*
CN(C)c1ccc(/C=C/C(=O)c2cccc(Br)c2)cc1	60.0*	-3.0	/	63.5*	32.9*	3.0	66.2*	89.7*	27.5*	34.1	-1.6	63.6*	67.7*
Brc1cc(Br)c2nc(-c3ccc(N4CCOCC4)cc3)ccc2c1	26.7*	-0.3	31.7	29.0*	39.5*	0.3	14.0	29.8*	43.2*	46.5	4.4	/	/
CC1CCCCC1NC(=O)CN1C(=O)c2cccc(N)c2C1=O (stereo unspecified)	46.5*	-10.5	4.7	32.6*	37.5*	10.5	32.7*	52.3*	17.6	25.2	-0.1	41.9*	47.7*
CCCCNC(=O)c1nn(-c2ccccc2OC)c(=O)c2ccccc12	26.1*	-3.6	-0.1	25.7*	23.8*	3.6	19.8	23.2	13.6	18.3	1.2	23.0*	23.7*
Cc1ccc(NC2=Nc3ccccc3N3C2=Nc2c(c(C)nn2-c2ccccc2)C3c2ccc(O)c(O)c2)cc1 (stereo unspecified)	65.9*	119.3*	/	51.4*	66.1*	-119.3	53.5*	83.8*	58.5*	65.8*	4.5	74.3*	81.2*
Cc1[nH]c2ccccc2c1/C=N/Nc1ccc([N+](=O)[O-])cc1	28.1*	128.1*	4.1	31.0*	25.8*	-128.1	23.9	42.6*	16.9	14.6	3.9	30.4*	42.5*
COc1ccc(-c2[nH]ncc2N=Nc2ccccc2)cc1	-1.6	60.6	5.0	4.6	-6.0	-60.6	/	/	/	/	/	/	/
O=C(/C=C/c1cn(CC(O)CN2CCCCCC2)c2ccccc12)c1cccs1 (stereo unspecified)	47.0*	18.5	-34.7	31.3*	47.1*	-18.5	36.6*	60.2*	28.3*	27.2	2.4	55.7*	52.4*
O=C(Nc1nc2ccccc2s1)c1cccc(S(=O)(=O)N2CCc3ccccc32)c1	2.2	68.3	-0.3	/	7.0	-68.3	/	/	/	/	/	/	/
